Data published in ChEMBL document CHEMBL3112454, “Discovery and SAR study of hydroxyacetophenone derivatives as potent, non-steroidal farnesoid X receptor (FXR) antagonists” (Bioorg Med Chem, 2014).

What was measured:
[1] = molecular target: T1, Bile acid receptor (Homo sapiens, UniProt Q96RI1); experiment: Antagonist activity at GST-tagged FXRalpha LBD (unknown origin) assessed as inhibition of CDCA-induced bio-SRC-1 recruitment after 30 mins by fluorescence based HTRF assay
T1 sequence (Q96RI1 whole entry): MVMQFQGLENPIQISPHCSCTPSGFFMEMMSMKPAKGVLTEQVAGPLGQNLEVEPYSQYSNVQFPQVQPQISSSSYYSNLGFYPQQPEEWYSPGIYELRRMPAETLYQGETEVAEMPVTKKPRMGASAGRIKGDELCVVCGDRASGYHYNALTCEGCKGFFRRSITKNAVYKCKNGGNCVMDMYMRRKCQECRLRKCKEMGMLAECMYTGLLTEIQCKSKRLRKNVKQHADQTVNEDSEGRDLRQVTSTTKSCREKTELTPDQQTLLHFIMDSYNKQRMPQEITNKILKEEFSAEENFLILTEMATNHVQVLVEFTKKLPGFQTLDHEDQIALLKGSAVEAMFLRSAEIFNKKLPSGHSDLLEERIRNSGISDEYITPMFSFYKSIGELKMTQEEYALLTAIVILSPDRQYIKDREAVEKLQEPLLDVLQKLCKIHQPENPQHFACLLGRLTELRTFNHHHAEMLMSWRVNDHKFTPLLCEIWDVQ
Summary of the method: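 HTRF coactivator-recruitment assay: 10 nM GST-FXRα LBD with 100 nM biotinylated SRC-1 peptide, with CDCA as agonist present. Compounds were tested at a single concentration or a concentration series, incubated 30 min at room temperature, then fluorescence read. Values are mean SD of triplicate measurements.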

[2] = molecular target: T2, Bile acid receptor (Homo sapiens) (UniProt Q96RI1); experiment: Ratio of guggulsterone IC50 to compound IC50 for GST-tagged FXRalpha LBD (unknown origin) assessed as inhibition of CDCA-induced bio-SRC-1 recruitment after 30 mins by fluorescence based HTRF assay
T2 sequence (whole entry): T1 sequence (Q96RI1 whole entry)

## CCc1cc(C(C)=O)c(OC(C)c2ccccc2)cc1OCCCCCC(C)(C)c1nnn[nH]1 (configuration not stated)
[1]
  IC50: 1.7 µM

## CCc1cc(C(C)=O)c(OCc2cccc(C)c2)cc1OCCCCCC(C)(C)c1nnn[nH]1
[1]
  IC50: 1.2 µM

## CCCCc1cc(CC)c(O)cc1OCCCCCC(C)(C)c1nnn[nH]1
[1]
  IC50: 8.7 µM

## CCc1cc(C(C)=O)c(OCc2ccccc2)cc1OCCCCCC(C)(C)c1nnn[nH]1
[2]
  Ratio IC50: 100
[1]
  IC50: 1.1 µM

## CCc1cc(C(C)=O)c(OCC2CCCCC2)cc1OCCCCCC(C)(C)c1nnn[nH]1
[1]
  IC50: 2.9 µM

## CCc1cc(CC)c(OCCCCCC(C)(C)c2nn[nH]n2)cc1O
[1]
  IC50: 3.1 µM

## CCC(=O)c1cc(CC)c(OCCCCCC(C)(C)c2nnn[nH]2)cc1O
[1]
  IC50: 8.5 µM

## CCc1cc(C(C)=O)c(O)cc1OCCCCCC(C)(C)C(=O)O
[1]
  IC50: > 100 µM

## CCc1cc(C(=O)C(C)C)c(O)cc1OCCCCCC(C)(C)c1nnn[nH]1
[1]
  IC50: 8.6 µM

## CCCCC(=O)c1cc(CC)c(OCCCCCC(C)(C)c2nnn[nH]2)cc1O
[1]
  IC50: 5.4 µM

## CCc1cc(C(C)=O)c(O)cc1OCCCCCC(C)(C)c1nn[nH]n1 [LY-255283]
[1]
  IC50: 35.2 µM

## CCc1cc(C(C)=O)c(OC2CCCC2)cc1OCCCCCC(C)(C)c1nnn[nH]1
[1]
  IC50: 3.3 µM

## CCc1cc(C(=O)c2ccccc2)c(O)cc1OCCCCCC(C)(C)c1nnn[nH]1
[1]
  IC50: 3.1 µM

## CCCc1cc(C(C)=O)c(O)cc1OCCCCCC(C)(C)c1nnn[nH]1
[1]
  IC50: 25.2 µM

## CCCCc1cc(C(C)=O)c(OCc2ccccc2)cc1OCCCCCC(C)(C)c1nnn[nH]1
[1]
  IC50: 7.8 µM

## CCc1cc(CC)c(OCc2ccccc2)cc1OCCCCCC(C)(C)c1nnn[nH]1
[1]
  IC50: 3.5 µM

## CCCCCCc1cc(C(C)=O)c(O)cc1OCCCCCC(C)(C)c1nnn[nH]1
[1]
  IC50: 3.2 µM

## CCCCCCC(=O)c1cc(CC)c(OCCCCCC(C)(C)c2nnn[nH]2)cc1O
[1]
  IC50: 8.4 µM

## CCCCc1cc(C(C)=O)c(O)cc1OCCCCCC(C)(C)c1nnn[nH]1
[1]
  IC50: 1.5 µM

## CCc1cc(C(C)=O)c(OC)cc1OCCCCCC(C)(C)c1nnn[nH]1
[1]
  IC50: 5.5 µM

## CC(=O)c1cc(CC(C)C)c(OCCCCCC(C)(C)c2nnn[nH]2)cc1O
[1]
  IC50: 5.8 µM
